Reference: ChEMBL document CHEMBL1129283, “New sigma and 5-HT1A receptor ligands: omega-(tetralin-1-yl)-n-alkylamine derivatives” (J Med Chem, 1996)

How the values were obtained:
[1] = target: T1, 5-hydroxytryptamine receptor 1A (Rattus norvegicus, UniProt P19327); assay: Displacement of [3H]5-HT from rat hippocampal 5-hydroxytryptamine 1A receptor with 10e-6 M ketanserin; format: tissue-based, Hippocampus
T1 sequence (P19327 whole entry): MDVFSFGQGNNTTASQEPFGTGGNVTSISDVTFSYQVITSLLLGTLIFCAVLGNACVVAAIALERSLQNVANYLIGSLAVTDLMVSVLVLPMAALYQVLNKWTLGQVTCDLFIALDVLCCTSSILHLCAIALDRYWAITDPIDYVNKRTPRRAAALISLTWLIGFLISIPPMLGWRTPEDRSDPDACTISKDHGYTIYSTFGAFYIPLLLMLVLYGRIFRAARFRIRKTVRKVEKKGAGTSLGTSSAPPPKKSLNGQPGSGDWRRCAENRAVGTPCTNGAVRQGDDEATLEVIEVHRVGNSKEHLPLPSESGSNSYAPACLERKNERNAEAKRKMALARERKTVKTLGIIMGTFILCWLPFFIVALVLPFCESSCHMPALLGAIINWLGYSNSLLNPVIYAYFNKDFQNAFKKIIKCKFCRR
How it was run: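 Rat hippocampal membranes, preincubated 15 min at 37 °C in 50 mM Tris-HCl pH 7.6. Assay buffer was 50 mM Tris-HCl with 4 mM CaCl2, 5.7 mM ascorbic acid and […], pH 7.6. Used 20 nM [3H]5-HT, 15 min at 37 °C, then filtration. IC50 from 2–3 experiments in triplicate (6–9 concentrations); Ki by Cheng–Prusoff.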

[2] = Selectivity for 5-hydroxytryptamine 1A and sigma receptors; design: reference not given here
[3] = target: Sigma non-opioid intracellular receptor 1 (Rattus norvegicus, UniProt Q9R0C9); assay: Inhibitory activity against Sigma opioid receptor type 1 isolated from whole rat membranes using [3H](+)-pentazocine as radioligand.
How it was run: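 Membranes came from male Sprague–Dawley rat whole brain minus cerebellum and pons-medulla, in 50 mM Tris-HCl pH 7.8, washed four times. Incubated with [3H]-(+)-pentazocine 120 min at 25 °C, then filtered on polyethylenimine-soaked filters. Nonspecific binding was set with 10 µM haloperidol. IC50 from 2–3 experiments in triplicate (6–9 concentrations); Ki by Cheng–Prusoff.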

Cavia porcellus = species: Cavia porcellus; assay: Selectivity for PCP and sigma receptors

Sequence of Sigma non-opioid intracellular receptor 1 (Q9R0C9 whole entry): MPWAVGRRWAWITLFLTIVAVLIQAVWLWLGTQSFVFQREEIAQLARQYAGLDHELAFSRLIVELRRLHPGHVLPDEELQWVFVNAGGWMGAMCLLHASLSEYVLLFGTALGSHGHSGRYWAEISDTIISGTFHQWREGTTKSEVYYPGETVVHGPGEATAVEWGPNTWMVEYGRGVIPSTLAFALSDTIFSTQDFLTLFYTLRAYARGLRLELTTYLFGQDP

Compound `COc1cccc2c1CCCC2CCCNCCC1CCCc2ccccc21` (stereo unspecified) has a Ki [1] of 22.8 nM.
`c1ccc2c(c1)CCCC2CCCN1CCN(C2=NCCCC2)CC1` (stereo unspecified) showed a Ki [1] of 44.2 nM, a Selectivity [2] of 1 and a Ki [3] of 111 nM.
`COc1cccc2c1CCCC2CCCNCCNc1ccccc1` (stereo unspecified) showed a Ki [1] of 14.1 nM, a Selectivity [2] of 0.05 and a Selectivity (Cavia porcellus) of 8.
`COc1cccc2c1CCCC2CCCNCCCc1ccccc1` (stereo unspecified) gave a Ki [1] of 4.4 nM.
Compound `COc1cccc2c1CCCC2CCCNCCc1ccccc1` (stereo unspecified) has a Ki [1] of 31.4 nM.
Work on `COc1ccc2c(c1)C(CCCN1CCN(C3=NCCCC3)CC1)CCC2` (stereo unspecified) yielded a Ki [1] of 414 nM and a Selectivity [2] of 14.
In the case of `COc1cccc2c1CCCC2CCCN1CCN(C2CCCCC2)CC1` (stereo unspecified), the Ki [1] is reported as 28.6 nM and the Ki [3] is reported as 71 nM.
For `COc1cccc2c1CCCC2CCCN1CCNCC1` (stereo unspecified), the Ki [1] was > 1430 nM.
`COc1cccc2c1CCCC2CCCCN1CCN(C2=NCCCC2)CC1` (stereo unspecified) showed a Ki [1] of 37.1 nM and a Ki [3] of 396 nM.
With `C1=C(CCCN2CCN(Cc3ccccc3)CC2)c2ccccc2CC1` the Ki [1] was 214 nM.
In the case of `COc1cccc2c1CCC=C2CCCN1CCN(Cc2ccccc2)CC1`, the Selectivity [2] is reported as > 10.
`COc1cccc2c1CCCC2CCCN1CCN(Cc2ccccc2)CC1` (stereo unspecified) gave a Ki [1] of 3.6 nM and a Ki [3] of 25.7 nM.
In the case of `COc1ccc2c(c1)C(CCCN1CCNCC1)CCC2` (stereo unspecified), the Ki [1] is reported as > 1430 nM.
